Values after ≈ are worked out from the molar mass of the structure shown. Active and inactive are the calls of the source. The rule behind the calls is not given here.
What was measured:
[1] = test system: Staphylococcus aureus; assay: Bacterial killing activity of vancomycin-intermediate Staphylococcus aureus at 8 to 32 ug/ml; format: functional
[2] = test system: Enterococcus faecium; assay: Antimicrobial activity against vancomycin-susceptible Enterococcus faecium FB769334
[3] = test system: Staphylococcus haemolyticus; assay: Antimicrobial activity against Staphylococcus haemolyticus FB953975 by broth microdilution method; format: functional
[4] = test system: Staphylococcus aureus; assay: Antimicrobial activity against methicillin-susceptible Staphylococcus aureus FB892379 by broth microdilution method; format: functional
Procedure, shortened: (§1)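 Clinical staphylococcal isolates from US hospitals with known resistance phenotypes.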

[5] = test system: Staphylococcus epidermidis; assay: Antimicrobial activity against methicillin-resistant Staphylococcus epidermidis FB896283 by broth microdilution method; format: functional; procedure, shortened: as §1
[6] = test system: Staphylococcus haemolyticus; assay: Antimicrobial activity against Staphylococcus haemolyticus FB954177 by broth microdilution method; format: functional
[7] = test system: Streptococcus pyogenes; assay: Antimicrobial activity against erythromycin-susceptible Streptococcus pyogenes FB1041775 by broth microdilution method; format: functional
[8] = test system: Streptococcus pyogenes; assay: Antimicrobial activity against erythromycin-resistant Streptococcus pyogenes FB764371 by broth microdilution method; format: functional
Procedure, shortened: (§2)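 Clinical US hospital isolates. The medium was supplemented with 2 to 5% lysed horse blood.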

[9] = test system: Staphylococcus aureus; assay: Antimicrobial activity against vancomycin-intermediate Staphylococcus aureus FB988644; format: functional
[10] = test system: Staphylococcus epidermidis; assay: Antimicrobial activity against methicillin-resistant Staphylococcus epidermidis FB750345 by broth microdilution method; format: functional; procedure, shortened: as §1
[11] = test system: Streptococcus pyogenes; assay: Bactericidal activity against Streptococcus pyogenes; format: functional
[12] = test system: Streptococcus pyogenes; assay: Antimicrobial activity against erythromycin-susceptible Streptococcus pyogenes FB1041626 by broth microdilution method; format: functional; procedure, shortened: as §2
[13] = test system: Staphylococcus aureus; assay: Antimicrobial activity against methicillin-resistant Staphylococcus aureus FB1065524 by broth microdilution method; format: functional; procedure, shortened: as §1
[14] = test system: Staphylococcus epidermidis; assay: Antimicrobial activity against methicillin-resistant Staphylococcus epidermidis FB758988 by broth microdilution method; format: functional; procedure, shortened: as §1
[15] = test system: Enterococcus faecalis; assay: Antimicrobial activity against vancomycin-susceptible Enterococcus faecalis FB766323; format: functional
[16] = test system: Staphylococcus aureus; assay: Antimicrobial activity against methicillin-resistant Staphylococcus aureus FB1051634 by broth microdilution method; format: functional; procedure, shortened: as §1
[17] = test system: Enterococcus faecalis; assay: Antimicrobial activity against vancomycin-susceptible Enterococcus faecalis FB766782; format: functional
[18] = test system: Staphylococcus aureus; assay: Antimicrobial activity against methicillin-susceptible Staphylococcus aureus FB1050986 by broth microdilution method; format: functional; procedure, shortened: as §1
[19] = test system: Enterococcus faecium; assay: Antimicrobial activity against vancomycin-susceptible Enterococcus faecium FB767191
[20] = test system: Staphylococcus aureus; assay: Bacterial killing activity of methicillin-susceptible Staphylococcus aureus at 8 to 32 ug/ml; format: functional
[21] = test system: Staphylococcus aureus; assay: Bacterial killing activity of methicillin-resistant Staphylococcus aureus at 8 to 32 ug/ml; format: functional
[22] = test system: Streptococcus pyogenes; assay: Bacterial killing activity of Streptococcus pyogenes at 0.25 ug/ml; format: functional
Procedure, shortened: (§3)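 CLSI time-kill in medium with 2 to 5% lysed horse blood; starting inoculum approximately 10^7 CFU/ml; dalbavancin at 0.25, 1, 4 and 16 µg/ml; viable counts followed to 24 h, killing expressed as log10 decrease.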

[23] = test system: Streptococcus pyogenes; assay: Bacterial killing activity of Streptococcus pyogenes at >=1 ug/ml; format: functional; procedure, shortened: as §3
[24] = test system: Staphylococcus aureus; assay: Bacterial killing activity of methicillin-resistant Staphylococcus aureus at 0.25 ug/ml; format: functional, organism-based
Procedure, shortened: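 Time-kill per CLSI with a starting inoculum of approximately 10^7 CFU/ml. Dalbavancin was tested at 0.25, 1, 4 and 16 µg/ml, chosen to reflect free plasma levels plus a lower level. Viable counts were taken over 24 h and reported as log10 decrease.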

[25] = test system: Staphylococcus aureus; assay: Bacterial killing activity of methicillin-susceptible Staphylococcus aureus at 0.25 ug/ml; format: functional, organism-based
Procedure, shortened: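 Time-kill per CLSI; inoculum approximately 10^7 CFU/ml; dalbavancin at 0.25, 1, 4 and 16 µg/ml; viable counts after 24 h exposure, expressed as log10 reduction.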

Row | SMILES | MBC [2] | MBC [3] | MIC [3] | MBC [4] | MBC [5] | MBC [6] | MIC [6] | MBC [7] | MBC [8] | MBC [9] | MBC [10] | MBC [12] | MBC [13] | MBC [14] | MBC [15] | MBC [16] | MBC [17] | MBC [18] | MBC [19] | further results
1 | CN[C@H](CC(C)C)C(=O)N[C@H]1C(=O)N[C@@H](CC(N)=O)C(=O)N[C@H]2C(=O)N[C@H]3C(=O)N[C@H](C(=O)N[C@H](C(=O)O)c4cc(O)cc(O)c4-c4cc3ccc4O)[C@H](O)c3ccc(c(Cl)c3)Oc3cc2cc(c3O[C@@H]2O[C@H](CO)[C@@H](O)[C@H](O)[C@H]2O[C@H]2C[C@](C)(N)[C@H](O)[C@H](C)O2)Oc2ccc(cc2Cl)[C@H]1O [VANCOMYCIN] | 16 µg/mL (≈ 11 µM) | 4 µg/mL (≈ 2.76 µM) | 4 µg/mL (≈ 2.76 µM) | 1 µg/mL (≈ 0.69 µM) | 2 µg/mL (≈ 1.38 µM) | > 32 µg/mL | 1 µg/mL (≈ 0.69 µM) | > 2 µg/mL | 0.5 µg/mL (≈ 0.345 µM) | 8 µg/mL (≈ 5.52 µM) | 2 µg/mL (≈ 1.38 µM) | 0.5 µg/mL (≈ 0.345 µM) | 1 µg/mL (≈ 0.69 µM) | 2 µg/mL (≈ 1.38 µM) | > 32 µg/mL | 1 µg/mL (≈ 0.69 µM) | > 32 µg/mL | 2 µg/mL (≈ 1.38 µM) | > 32 µg/mL | Log10 cfu [1]: >=3; Log10 cfu [11]: <2; Log10 cfu [20]: >=3; Log10 cfu [21]: >=3
2 | CN[C@H]1C(=O)N[C@@H]2Cc3ccc(cc3)Oc3cc4cc(c3O[C@@H]3O[C@H](C(=O)O)[C@@H](O)[C@H](O)[C@H]3NC(=O)CCCCCCCCC(C)C)Oc3ccc(cc3Cl)[C@@H](O)[C@@H]3NC(=O)[C@H](NC(=O)[C@@H]4NC(=O)[C@@H](NC2=O)c2cc(cc(O)c2Cl)Oc2cc1ccc2O)c1ccc(O)c(c1)-c1c(O[C@H]2O[C@H](CO)[C@@H](O)[C@H](O)[C@@H]2O)cc(O)cc1[C@@H](C(=O)NCCCN(C)C)NC3=O [DALBAVANCIN] | 2 µg/mL (≈ 1.1 µM) | 0.25 µg/mL (≈ 0.138 µM) | 0.12 µg/mL (≈ 0.0661 µM) | 0.06 µg/mL (≈ 0.033 µM) | 0.03 µg/mL (≈ 0.0165 µM) | 0.12 µg/mL (≈ 0.0661 µM) | 0.03 µg/mL (≈ 0.0165 µM) | 0.25 µg/mL (≈ 0.138 µM) | 0.008 µg/mL (≈ 0.0044 µM) | 2 µg/mL (≈ 1.1 µM) | 0.06 µg/mL (≈ 0.033 µM) | 0.008 µg/mL (≈ 0.0044 µM) | 0.5 µg/mL (≈ 0.275 µM) | 0.06 µg/mL (≈ 0.033 µM) | 8 µg/mL (≈ 4.4 µM) | 0.06 µg/mL (≈ 0.033 µM) | 4 µg/mL (≈ 2.2 µM) | 1 µg/mL (≈ 0.55 µM) | 2 µg/mL (≈ 1.1 µM) | MIC [2]: 0.015 µg/mL (≈ 0.00826 µM); MIC [4]: 0.06 µg/mL (≈ 0.033 µM); MIC [5]: 0.03 µg/mL (≈ 0.0165 µM); Log10 cfu [22]: >3; MIC [7]: 0.008 µg/mL (≈ 0.0044 µM); MIC [8]: 0.008 µg/mL (≈ 0.0044 µM); MIC [9]: 1 µg/mL (≈ 0.55 µM); Log10 cfu [23]: 5; MIC [10]: 0.06 µg/mL (≈ 0.033 µM); MIC [12]: 0.008 µg/mL (≈ 0.0044 µM); MIC [13]: 0.06 µg/mL (≈ 0.033 µM); Activity [24]: Active; MIC [14]: 0.06 µg/mL (≈ 0.033 µM); MIC [15]: 0.03 µg/mL (≈ 0.0165 µM); MIC [16]: 0.06 µg/mL (≈ 0.033 µM); MIC [17]: 0.06 µg/mL (≈ 0.033 µM); MIC [18]: 0.06 µg/mL (≈ 0.033 µM); MIC [19]: 0.03 µg/mL (≈ 0.0165 µM); Activity [25]: Active
